Test results as given in article PMC6105922 (Rheumatology (Oxford, England), 2018).

Assays:
serum urate (sUA) = assay: Serum urate; format: in vivo, human; conditions: for Proportion of subjects with sUA ⩽6.0 mg/dl at 4 h after treatment: pooled cohorts
urinary uric acid = assay: Urinary uric acid excretion; format: in vivo, human; conditions: for FEUA (fractional excretion of uric acid) relative to baseline: data not shown; for Mean maximum ReUR (urinary uric acid excretion rate) relative to baseline: in vivo
Summary of the method: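 Oral dosing was once daily after breakfast over 7-day periods in hyperuricaemic Japanese men. Total-catch urine was collected on days −1, 7, 14, 21 and 28, with 240 ml water drunk on rising, within 2 h before dosing. The urinary uric acid excretion rate (mg/h) and fractional excretion (%) were calculated per 24-h collection and compared with baseline.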

[1] = Plasma and urine pharmacokinetics of verinurad; format: in vivo; conditions: human, oral
Summary of the method: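 Japanese men with gout or asymptomatic hyperuricaemia (sUA ≥8 mg/dl) took oral drug once daily after breakfast, alone or with febuxostat 10, 20 or 40 mg, over 7-day periods. Serial plasma and total-catch urine were taken on days −1, 7, 14, 21 and 28. Plasma was protein-precipitated and urine water-diluted, both assayed by HPLC-MS/MS.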

[2] = Safety: adverse events, serum creatinine, laboratory evaluations; format: in vivo, human
Summary of the method: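 Males aged 21–65 were dosed orally once daily after breakfast for 7-day periods and followed to day 42. Monitoring covered adverse events (MedDRA v18.0), clinical laboratory tests including serum creatinine, vital signs, ECGs and physical examinations. An independent committee was to adjudicate serious renal events. Clinically relevant laboratory abnormalities were graded by Rheumatology Common Toxicity Criteria v2.0. Results are descriptive, in everyone given at least one dose.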

Structure (SMILES)	Subjects achieving sUA ⩽6.0 mg/dl 4 h after treatment (serum urate (sUA); benzbromarone 50 mg alone)	sUA-lowering effect (serum urate (sUA); benzbromarone 50 mg, Cohort 6)	Proportion of subjects with sUA ⩽6.0 mg/dl at 4 h after treatment (serum urate (sUA); febuxostat 10 mg alone)	Proportion of subjects with sUA ⩽6.0 mg/dl at 4 h after treatment (serum urate (sUA); febuxostat 40 mg alone)	FEUA (fractional excretion of uric acid) relative to baseline (urinary uric acid)	Mean maximum ReUR (urinary uric acid excretion rate) relative to baseline (urinary uric acid)	Subjects achieving sUA ⩽6.0 mg/dl 4 h after treatment (serum urate (sUA); verinurad 10 or 15 mg alone)	half-life ([1]; plasma, mean t½, varying verinurad doses alone or in combination with febuxostat)	CL renal ([1]; urine and plasma)	Subjects with sCr elevation ⩾1.5 × baseline ([2]; verinurad 2.5 mg or verinurad 15 mg alone (cohort 5))	Tolerability ([2]; verinurad 2.5 mg to 15 mg, no withdrawals due to adverse events)
CCc1oc2ccccc2c1C(=O)c1cc(Br)c(O)c(Br)c1 [benzbromarone]	All subjects	generally similar in sUA-lowering effect to verinurad 5 mg combined with febuxostat 20 mg									
Cc1nc(-c2ccc(OCC(C)C)c(C#N)c2)sc1C(=O)O [febuxostat, reference compound]			20.8%	83.3%	reduced	reduced					
CC(C)(Sc1ccncc1-c1ccc(C#N)c2ccccc12)C(=O)O [verinurad]					increased in a dose-dependent manner	increased	All subjects	13 to 24 h	12.4 to 15.1 mL/min	Two subjects	well tolerated
